Test results published in ChEMBL document CHEMBL1141070, “Synthesis and biological activity of flurbiprofen analogues as selective inhibitors of beta-amyloid(1)(-)(42) secretion” (J Med Chem, 2005).

Experiments:
Caco-2 = assay: Permeability in the Caco-2 cell; high absorption; assay type: ADME, cell-based; settings: human
In short: (§1)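 Caco-2 monolayers on polycarbonate Transwell inserts, 2 h at 37 °C. Apical and basolateral solutions analysed by LC-MS/MS (SRM). Papp = Cb·Vb/(C0·A·t).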

[1] = target: T1, Amyloid-beta precursor protein (Homo sapiens, UniProt P05067); assay: Inhibitory concentration against beta-amyloid-42 (Abeta42) secretion was evaluated in human neuroglioma cells (H4-APP695NL); assay type: functional, cell-based
In short: (§2)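 H4-APP695NL human neuroglioma cells (APP695 Swedish K595N/M596L) seeded at 2 × 10^5/well and grown 24 h to confluence. Increasing compound concentrations added overnight; DMSO 1% as vehicle. Supernatant Aβ42 or Aβ40 measured by electrochemiluminescence immunoassay: biotinylated 4G8 plus C-terminus-specific rabbit antibodies, captured on streptavidin beads.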
Target sequence in this assay (P05067 18-770 limits assumed): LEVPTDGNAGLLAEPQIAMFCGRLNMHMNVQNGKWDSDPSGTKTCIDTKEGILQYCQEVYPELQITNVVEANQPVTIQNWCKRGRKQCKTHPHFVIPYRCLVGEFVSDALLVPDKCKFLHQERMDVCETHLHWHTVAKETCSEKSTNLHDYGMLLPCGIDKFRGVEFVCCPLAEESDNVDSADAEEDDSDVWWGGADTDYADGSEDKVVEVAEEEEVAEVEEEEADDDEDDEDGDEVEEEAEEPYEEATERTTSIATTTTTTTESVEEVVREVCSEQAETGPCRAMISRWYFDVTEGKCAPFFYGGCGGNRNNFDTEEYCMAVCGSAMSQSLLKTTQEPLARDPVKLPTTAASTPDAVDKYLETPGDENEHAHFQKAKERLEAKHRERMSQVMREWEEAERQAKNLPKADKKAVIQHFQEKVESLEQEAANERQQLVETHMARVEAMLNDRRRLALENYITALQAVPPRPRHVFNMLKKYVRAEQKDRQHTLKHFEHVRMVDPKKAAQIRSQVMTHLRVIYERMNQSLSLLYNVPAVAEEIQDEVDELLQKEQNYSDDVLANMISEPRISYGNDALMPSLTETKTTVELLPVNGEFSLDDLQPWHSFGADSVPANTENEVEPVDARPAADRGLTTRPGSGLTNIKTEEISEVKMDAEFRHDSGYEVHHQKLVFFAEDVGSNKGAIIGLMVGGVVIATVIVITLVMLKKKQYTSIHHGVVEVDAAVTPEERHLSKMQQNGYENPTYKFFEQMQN

Cytochrome P450 2C19 [2] = target: T2, Cytochrome P450 2C19 (Homo sapiens, UniProt P33261); assay: Compound dissolved in DMSO was tested for interaction with baculovirus-insect cells expressing human cytochrome P450 at 100 uM; assay type: ADME
In short: (§3)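 Microsomes from baculovirus-insect cells expressing human CYP1A2, 2C9, 2C19, 2D6 or 3A4. Compound serially diluted with an NADPH-regenerating mix (16.3 μM NADP+, 0.83 mM glucose-6-phosphate, 0.83 mM MgCl2, 0.4 U/mL G6PDH). Pre-warmed 10 min at 37 °C, then isoform-specific substrate added in 0.35 M potassium phosphate pH 7.4. Fluorometric read-out; IC50 by nonlinear regression.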

[3] = target: T3, Prostaglandin G/H synthase 1 (Rattus norvegicus) (UniProt Q63921); assay: Percent inhibition against cyclooxygenase-1 at 100 uM in rat blood
T3 sequence (whole entry): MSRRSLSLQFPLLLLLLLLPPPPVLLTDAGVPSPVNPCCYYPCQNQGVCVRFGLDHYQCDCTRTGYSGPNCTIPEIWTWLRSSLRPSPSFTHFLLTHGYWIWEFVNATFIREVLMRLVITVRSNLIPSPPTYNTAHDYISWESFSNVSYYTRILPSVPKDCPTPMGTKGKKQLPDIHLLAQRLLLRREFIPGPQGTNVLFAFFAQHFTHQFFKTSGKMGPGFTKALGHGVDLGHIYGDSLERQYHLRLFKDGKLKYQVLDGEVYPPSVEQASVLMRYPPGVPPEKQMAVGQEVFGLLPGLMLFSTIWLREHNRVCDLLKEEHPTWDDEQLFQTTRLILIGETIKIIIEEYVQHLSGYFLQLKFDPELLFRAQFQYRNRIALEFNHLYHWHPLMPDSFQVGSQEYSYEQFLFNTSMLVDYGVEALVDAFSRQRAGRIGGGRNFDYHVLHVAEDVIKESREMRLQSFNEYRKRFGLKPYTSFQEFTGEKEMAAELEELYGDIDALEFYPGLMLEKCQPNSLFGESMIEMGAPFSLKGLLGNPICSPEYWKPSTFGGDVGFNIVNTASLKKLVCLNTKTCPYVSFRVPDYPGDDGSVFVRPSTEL
In short: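 Fresh rat whole blood preincubated 1 h at 37 °C with compound (100 μM) or DMSO (0.3% final). Stimulated 30 min with A23187 calcium ionophore; plasma thromboxane B2 measured by radioimmunoassay.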

[4] = target: T1, Amyloid-beta precursor protein; settings: at 100 µM
Target sequence in this assay (P05067 whole entry): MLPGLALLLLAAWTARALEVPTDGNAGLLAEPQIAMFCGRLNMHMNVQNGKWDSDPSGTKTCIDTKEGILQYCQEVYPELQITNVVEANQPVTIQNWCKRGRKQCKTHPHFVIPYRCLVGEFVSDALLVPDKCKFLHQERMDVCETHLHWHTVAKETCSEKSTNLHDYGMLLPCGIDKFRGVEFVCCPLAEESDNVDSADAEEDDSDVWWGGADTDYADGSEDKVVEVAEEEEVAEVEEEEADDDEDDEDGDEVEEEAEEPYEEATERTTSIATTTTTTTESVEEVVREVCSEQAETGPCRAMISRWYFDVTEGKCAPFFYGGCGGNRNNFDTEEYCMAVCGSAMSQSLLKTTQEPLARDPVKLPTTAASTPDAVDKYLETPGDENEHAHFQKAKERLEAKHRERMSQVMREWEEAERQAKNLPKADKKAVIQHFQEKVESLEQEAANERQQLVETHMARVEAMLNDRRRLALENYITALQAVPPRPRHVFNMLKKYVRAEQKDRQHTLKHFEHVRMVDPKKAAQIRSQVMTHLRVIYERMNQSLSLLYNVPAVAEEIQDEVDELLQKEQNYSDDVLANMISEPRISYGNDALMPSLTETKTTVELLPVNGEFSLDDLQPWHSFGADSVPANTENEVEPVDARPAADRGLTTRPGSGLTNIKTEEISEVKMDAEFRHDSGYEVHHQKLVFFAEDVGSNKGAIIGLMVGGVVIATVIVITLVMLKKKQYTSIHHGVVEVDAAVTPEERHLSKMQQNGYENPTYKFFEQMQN

[5] = Area under curve after administration to rats at a dose of 0.5 mg/kg intravenously; assay type: ADME, organism-based; parameters: dose 0.5 mg/kg, route intravenous; settings: rat, in vivo, iv
[6] = Elimination phase half-life after administration to rats at a dose of 2.5 mg/kg orally; assay type: ADME, organism-based; parameters: dose 2.5 mg/kg, route oral; settings: rat, in vivo, po
[7] = Maximal concentration in rats after 0.5 mg/kg intravenous dose; assay type: ADME, organism-based; parameters: dose 0.5 mg/kg, route intravenous; settings: rat, in vivo
[8] = Maximal concentration in rats after 2.5 mg/kg oral dose; assay type: ADME, organism-based; parameters: dose 2.5 mg/kg, route oral; settings: rat, in vivo
[9] = Area under curve after administration to rats at a dose of 2.5 mg/kg orally; assay type: ADME, organism-based; parameters: dose 2.5 mg/kg, route oral; settings: rat, in vivo, po
[10] = In vivo steady state metabolic clearance of the compound; settings: rat
[11] = Absolute oral bioavailability after administration to rats at a dose of 2.5 mg/kg orally; settings: rat, in vivo
Cytochrome P450 2C9 = Cytochrome P450 2C9 (Homo sapiens, UniProt P11712); assay: Interaction with human cytochrome P450 isoform 2C9 expressed in baculovirus-insect cells; assay type: ADME; in short: as §3
Cytochrome P450 2C19 [12] = target: T2, Cytochrome P450 2C19; assay: Interaction with human cytochrome P450 isoform 2C19 expressed in baculovirus-insect cells; assay type: ADME; in short: as §3
[13] = Total body clearance after administration to rats at a dose of 0.5 mg/kg intravenously; settings: rat, in vivo, iv
CYP2C19 = CYP2C19 (Homo sapiens, UniProt P33261); assay: Interaction with human cytochrome P450 isoform 2C19 expressed in baculovirus-insect cells at 100 uM; assay type: ADME; in short: as §3
CYP2D6 = CYP2D6 (Homo sapiens, UniProt P10635); assay: (§4) Interaction with human cytochrome P450 isoform 2D6 expressed in baculovirus-insect cells at 100 uM; assay type: ADME; in short: as §3
Cytochrome P450 2D6 [14] = target: T4, Cytochrome P450 2D6 (Homo sapiens, UniProt P10635); assay: as §4; assay type: ADME; in short: as §3
CYP1A2 = target: T5, CYP1A2 (Homo sapiens, UniProt P05177); assay: Interaction with human cytochrome P450 isoform 1A2 expressed in baculovirus-insect cells at 100 uM; assay type: ADME; in short: as §3
T5 sequence (P05177 whole entry): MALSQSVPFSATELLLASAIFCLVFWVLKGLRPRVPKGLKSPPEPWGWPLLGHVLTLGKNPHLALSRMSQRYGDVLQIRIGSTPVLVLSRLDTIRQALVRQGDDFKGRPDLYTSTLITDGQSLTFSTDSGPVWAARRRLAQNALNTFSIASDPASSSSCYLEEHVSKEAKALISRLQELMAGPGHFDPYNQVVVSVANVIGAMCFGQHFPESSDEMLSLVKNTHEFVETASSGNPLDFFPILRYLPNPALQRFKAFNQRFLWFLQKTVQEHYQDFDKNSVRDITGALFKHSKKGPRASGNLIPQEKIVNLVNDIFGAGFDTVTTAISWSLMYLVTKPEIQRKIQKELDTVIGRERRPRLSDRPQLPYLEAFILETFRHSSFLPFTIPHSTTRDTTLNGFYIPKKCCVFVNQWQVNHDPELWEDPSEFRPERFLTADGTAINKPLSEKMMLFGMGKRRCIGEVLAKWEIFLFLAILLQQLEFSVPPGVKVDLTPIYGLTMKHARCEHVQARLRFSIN

[15] = Intestinal drug absorption was estimated in vitro using human colon adenocarcinoma (Caco-2) cell monolayers; Range is 10-50 nm/s; assay type: ADME; in short: as §1
[16] = target: T1, Amyloid-beta precursor protein; assay: Concentration required to inhibit A beta 40 peptide; in short: as §2
Target sequence in this assay (P05067 whole entry): as the sequence (P05067 whole entry) above

[17] = Concentration ratio in cerebrospinal fluid and plasma; settings: rat
[18] = Area under curve after administration to rats at adose of 1.5 mg/kg intravenously; assay type: ADME, organism-based; parameters: dose 1.5 mg/kg, route intravenous; settings: rat, in vivo, iv
[19] = Elimination phase half-life after administration to rats at a dose of 7.6 mg/kg orally; assay type: ADME, organism-based; parameters: dose 7.6 mg/kg, route oral; settings: rat, in vivo, po
[20] = Maximum time corresponding to maximum concentration after administration to rats at a dose of 1.5 mg/kg intravenously; assay type: ADME, organism-based; parameters: dose 1.5 mg/kg, route intravenous; settings: rat, in vivo, iv
Cytochrome P450 2C19 [21] = target: T2, Cytochrome P450 2C19; assay: Compound was tested for interaction with baculovirus-insect cells expressing human cytochrome P450; No interactions at 100 uM; assay type: ADME
[22] = Elimination phase half-life after administration to rats at a dose of 1.5 mg/kg intravenously; assay type: ADME, organism-based; parameters: dose 1.5 mg/kg, route intravenous; settings: rat, in vivo, iv
[23] = Maximum time corresponding to maximum concentration after administration to rats at a dose of 7.6 mg/kg orally; assay type: ADME, organism-based; parameters: dose 7.6 mg/kg, route oral; settings: rat, in vivo, po
[24] = Absolute oral bioavailability after administration to rats at a dose of 7.6 mg/kg orally; assay type: ADME, organism-based; settings: rat, in vivo
[25] = Maximal concentration in rats after 7.6 mg/kg oral dose; assay type: ADME, organism-based; parameters: dose 7.6 mg/kg, route oral; settings: rat, in vivo
[26] = target: T6, Prostaglandin G/H synthase 1 (Rattus norvegicus, UniProt Q63921); assay: Concentration required to inhibit cyclooxygenase-1 in rat blood
T6 sequence (Q63921 whole entry): T3 sequence (whole entry)
In short: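 Fresh rat whole blood was preincubated 1 h at 37 °C with compound (100 μM or a concentration series; DMSO 0.3% final). It was then stimulated 30 min with the Ca²⁺ ionophore A23187. Thromboxane B2 in the plasma was measured by radioimmunoassay.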

[27] = Total body clearance after administration to rats at a dose of 1.5 mg/kg intravenously; assay type: ADME, organism-based; parameters: dose 1.5 mg/kg, route intravenous; settings: rat, in vivo, iv
[28] = Area under curve after administration to rats at a dose of 7.6 mg/kg orally; assay type: ADME, organism-based; parameters: dose 7.6 mg/kg, route oral; settings: rat, in vivo, po
[29] = Maximal concentration in rats after 1.5 mg/kg intravenous dose; assay type: ADME, organism-based; parameters: dose 1.5 mg/kg, route intravenous; settings: rat, in vivo
[30] = Intestinal drug absorption was estimated in vitro using human colon adenocarcinoma (Caco-2) cell monolayers; assay type: ADME; in short: as §1
Cytochrome P450 1A2 = target: T7, Cytochrome P450 1A2 (Homo sapiens, UniProt P05177); assay: Interaction with human cytochrome P450 isoform 1A2 expressed in baculovirus-insect cells; assay type: ADME
T7 sequence (P05177 whole entry): T5 sequence (P05177 whole entry)
In short: (§5)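 Supersome microsomes from baculovirus-insect cells expressing human CYP1A2, 2C9, 2C19, 2D6 or 3A4 were used with isoform-specific fluorogenic substrates. Compounds were serially diluted with an NADP⁺/glucose-6-phosphate regenerating system in 0.35 M potassium phosphate, pH 7.4. Plates were prewarmed 10 min at 37 °C, reactions stopped with acetonitrile/Tris, and fluorescence read. IC50 was obtained by nonlinear regression.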

Cytochrome P450 3A4 = Cytochrome P450 3A4 (Homo sapiens, UniProt P08684); assay: Interaction with human cytochrome P450 isoform 3A4 expressed in baculovirus-insect cells; assay type: ADME; in short: as §5
Cytochrome P450 2D6 [31] = target: T4, Cytochrome P450 2D6; assay: Interaction with human cytochrome P450 isoform 2D6 expressed in baculovirus-insect cells; assay type: ADME; in short: as §5

T2 sequence (P33261 whole entry, canonical isoform): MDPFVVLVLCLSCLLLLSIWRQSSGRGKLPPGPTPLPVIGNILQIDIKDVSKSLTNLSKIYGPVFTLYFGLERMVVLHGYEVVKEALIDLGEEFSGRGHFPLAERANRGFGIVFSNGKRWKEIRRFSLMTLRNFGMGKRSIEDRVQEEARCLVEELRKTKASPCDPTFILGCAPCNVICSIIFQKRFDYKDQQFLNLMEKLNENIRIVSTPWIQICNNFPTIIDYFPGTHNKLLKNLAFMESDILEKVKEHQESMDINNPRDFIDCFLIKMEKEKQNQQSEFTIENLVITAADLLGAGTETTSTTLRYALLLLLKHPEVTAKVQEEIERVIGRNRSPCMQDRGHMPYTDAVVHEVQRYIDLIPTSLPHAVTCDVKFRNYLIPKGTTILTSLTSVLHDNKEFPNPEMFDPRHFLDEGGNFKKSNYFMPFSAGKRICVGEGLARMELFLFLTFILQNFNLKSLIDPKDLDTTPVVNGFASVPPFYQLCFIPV
Cytochrome P450 2C9, sequence (P11712 whole entry, canonical isoform): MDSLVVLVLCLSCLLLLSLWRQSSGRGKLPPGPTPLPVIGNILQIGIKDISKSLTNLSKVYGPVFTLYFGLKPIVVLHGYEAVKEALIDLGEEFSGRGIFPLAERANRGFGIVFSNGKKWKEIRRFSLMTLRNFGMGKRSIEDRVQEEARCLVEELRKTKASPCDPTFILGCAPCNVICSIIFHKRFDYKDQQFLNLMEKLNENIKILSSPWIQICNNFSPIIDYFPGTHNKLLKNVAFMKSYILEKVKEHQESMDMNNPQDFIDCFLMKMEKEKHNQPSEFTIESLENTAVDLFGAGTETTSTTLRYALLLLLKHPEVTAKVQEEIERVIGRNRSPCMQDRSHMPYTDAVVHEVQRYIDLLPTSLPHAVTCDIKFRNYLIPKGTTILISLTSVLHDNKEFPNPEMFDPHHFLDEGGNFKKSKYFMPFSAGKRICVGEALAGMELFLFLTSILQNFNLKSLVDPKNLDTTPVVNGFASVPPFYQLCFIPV
T4 sequence (P10635 whole entry, canonical isoform): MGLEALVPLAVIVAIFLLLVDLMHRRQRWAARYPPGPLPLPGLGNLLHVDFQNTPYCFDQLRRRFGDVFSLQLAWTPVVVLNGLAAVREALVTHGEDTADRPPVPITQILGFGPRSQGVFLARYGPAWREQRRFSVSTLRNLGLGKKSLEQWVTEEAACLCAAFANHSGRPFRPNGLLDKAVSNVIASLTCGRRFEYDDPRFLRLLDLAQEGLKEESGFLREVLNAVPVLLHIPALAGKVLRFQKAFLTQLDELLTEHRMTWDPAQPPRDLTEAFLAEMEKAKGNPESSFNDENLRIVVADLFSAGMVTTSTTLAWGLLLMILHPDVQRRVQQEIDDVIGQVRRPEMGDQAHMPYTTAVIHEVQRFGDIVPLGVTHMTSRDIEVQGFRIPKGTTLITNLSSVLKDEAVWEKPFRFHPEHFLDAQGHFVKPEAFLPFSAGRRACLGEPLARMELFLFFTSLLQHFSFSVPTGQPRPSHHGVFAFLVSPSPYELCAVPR
CYP2C19, sequence (P33261 whole entry, canonical isoform): as the sequence (P33261 whole entry, canonical isoform) above
Cytochrome P450 3A4, sequence (P08684 whole entry, canonical isoform): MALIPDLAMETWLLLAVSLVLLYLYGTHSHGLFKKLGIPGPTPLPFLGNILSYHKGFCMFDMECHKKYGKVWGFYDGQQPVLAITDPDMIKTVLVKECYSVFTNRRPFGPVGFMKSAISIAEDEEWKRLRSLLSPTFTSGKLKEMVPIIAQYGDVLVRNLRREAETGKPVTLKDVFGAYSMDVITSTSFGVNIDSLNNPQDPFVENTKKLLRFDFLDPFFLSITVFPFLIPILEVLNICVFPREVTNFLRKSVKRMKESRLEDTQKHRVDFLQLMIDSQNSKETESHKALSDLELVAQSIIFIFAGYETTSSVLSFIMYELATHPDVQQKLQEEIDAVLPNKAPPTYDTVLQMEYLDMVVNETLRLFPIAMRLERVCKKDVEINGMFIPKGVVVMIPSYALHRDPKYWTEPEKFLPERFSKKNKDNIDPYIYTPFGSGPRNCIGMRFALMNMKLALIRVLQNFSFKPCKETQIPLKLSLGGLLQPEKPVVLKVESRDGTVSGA
CYP2D6, sequence (P10635 whole entry, canonical isoform): as the sequence (P10635 whole entry, canonical isoform) above

CC(C(=O)O)c1ccc(-c2ccc(C(F)(F)F)cc2)c(F)c1 (stereo not given)
Absoption (Caco-2): High
IC50 [1]: 129 µM
Inhibition (Cytochrome P450 2C19 [2]): No interactions
inhibition [3]: 40%
inhibition [4]: 60%

O=C(O)C1(c2ccc(-c3ccc(Cl)c(Cl)c3)c(F)c2)CC1
AUC [5]: 173 µg/h/mL
Absorption (Caco-2): High
IC50 [1]: 41 µM
T1/2 [6]: 20.7 h
half-life [6]: 20.7 h
Cmax [7]: 6100 ng/mL
Cmax [8]: 16200 ng/mL
inhibition [3]: < 1%
AUC [9]: 435 µg/h/mL
Clearance [10]: 1.5 mL/h
bioavailability [11]: 50.2%
IC50 (Cytochrome P450 2C9): 38 µM
IC50 (Cytochrome P450 2C19 [12]): 25 µM
inhibition [4]: 79%
Clearance [13]: 0.0483 mL/min/kg

CC(C(=O)O)c1ccc(-c2ccc(C3CCCCC3)cc2)c(F)c1 (stereo not given)
inhibition at 100 µM (CYP2C19): > 50%
IC50 [1]: 21 µM
inhibition at 100 µM (CYP2D6): > 50%
Inhibition (Cytochrome P450 2D6 [14]): > 50%
inhibition at 100 µM (CYP1A2): > 50%
Papp [15]: 5 ×10⁻⁶ cm/s
inhibition [3]: 18%
Clearance [10]: 174 mL/h
IC50 [16]: 46 µM
inhibition [4]: 79%
Ratio [17]: 1.5%

CC(C(=O)O)c1ccc(-c2ccccc2)c(F)c1 (stereo not given) [FLURBIPROFEN]
AUC [18]: 78 µg/h/mL
half-life [19]: 4.9 h
Tmax [20]: 0.3 h
IC50 [1]: 305 µM
Inhibition (Cytochrome P450 2C19 [21]): No interactions
half-life [22]: 5.1 h
Tmax [23]: 0.5 h
Clearance [10]: 13.9 mL/h
bioavailability [24]: 78.3%
inhibition [4]: 30%
Cmax [25]: 49100 ng/mL
IC50 [26]: 0.17 µM
Clearance [27]: 0.318 mL/min/kg
AUC [28]: 311 µg/h/mL
Cmax [29]: 9100 ng/mL
Papp [30]: > 5 ×10⁻⁶ cm/s

CC1(C)CC(Oc2ccc(-c3ccc(C4(C(=O)O)CC4)cc3F)cc2)CC(C)(C)C1
IC50 (Cytochrome P450 1A2): 26 µM
IC50 [1]: 11 µM
IC50 (Cytochrome P450 3A4): 27 µM
Clearance [10]: 134 mL/h
IC50 (Cytochrome P450 2D6 [31]): 30 µM
IC50 (Cytochrome P450 2C9): 15 µM
IC50 (Cytochrome P450 2C19 [12]): 33 µM
inhibition [4]: 97%
